The target in test [1] is T1, Oxysterols receptor LXR-alpha (Homo sapiens, UniProt Q13133).
T1 sequence (Q13133 whole entry): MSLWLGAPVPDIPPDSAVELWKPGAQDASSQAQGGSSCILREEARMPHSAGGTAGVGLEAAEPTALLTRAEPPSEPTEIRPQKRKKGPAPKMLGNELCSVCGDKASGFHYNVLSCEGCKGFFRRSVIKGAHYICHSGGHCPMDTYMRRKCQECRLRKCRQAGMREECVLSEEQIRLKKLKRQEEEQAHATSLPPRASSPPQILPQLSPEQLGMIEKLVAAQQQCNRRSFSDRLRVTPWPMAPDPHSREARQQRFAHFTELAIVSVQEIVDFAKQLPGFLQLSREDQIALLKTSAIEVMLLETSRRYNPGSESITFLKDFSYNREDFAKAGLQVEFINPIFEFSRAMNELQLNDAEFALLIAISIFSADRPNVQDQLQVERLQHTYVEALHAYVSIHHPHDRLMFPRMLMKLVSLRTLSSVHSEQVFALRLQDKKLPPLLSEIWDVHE
As to the kind of experiment: Transactivation of recombinant GAL4-fused human LXRalpha LBD (163 to 447 residues) expressed in human L02 cells measured after 24 hrs by luciferase reporter gene assay. The format is cell-based.

The subject of another test is Curvularia australiensis. As to the kind of experiment: Antifungal activity against Curvularia australiensis BY01 assessed as growth inhibition at 0.6 mM measured after 48 hrs by microbroth dilution method. The format is functional. To be noted: BY01, 48 h, read-out: GI. The method in brief: (§1)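 Fungi were grown on PDA plates for 6−8 days at 30 °C, then the mycelia were moved into PD medium and filtered through cotton to give a spore suspension. Each well held PD medium, sample from a 10 mg/mL DMSO stock at about 0.6 mM, and spores (1 × 10^6 CFU). DMSO served as the negative control. OD600 was read at 0 and 48 h at 28 °C and percent growth inhibition calculated.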

Test [2] deals with Indoleamine 2,3-dioxygenase 1 (Homo sapiens, UniProt P14902). As to the kind of experiment: Inhibition of recombinant human IDO1 expressed in Escherichia coli […] preincubated for 15 mins followed by substrate addition and measured after 60 mins.
The target of test [3] is T2, Tyrosine-protein phosphatase non-receptor type 1 (Homo sapiens, UniProt P18031).
T2 sequence (P18031 whole entry): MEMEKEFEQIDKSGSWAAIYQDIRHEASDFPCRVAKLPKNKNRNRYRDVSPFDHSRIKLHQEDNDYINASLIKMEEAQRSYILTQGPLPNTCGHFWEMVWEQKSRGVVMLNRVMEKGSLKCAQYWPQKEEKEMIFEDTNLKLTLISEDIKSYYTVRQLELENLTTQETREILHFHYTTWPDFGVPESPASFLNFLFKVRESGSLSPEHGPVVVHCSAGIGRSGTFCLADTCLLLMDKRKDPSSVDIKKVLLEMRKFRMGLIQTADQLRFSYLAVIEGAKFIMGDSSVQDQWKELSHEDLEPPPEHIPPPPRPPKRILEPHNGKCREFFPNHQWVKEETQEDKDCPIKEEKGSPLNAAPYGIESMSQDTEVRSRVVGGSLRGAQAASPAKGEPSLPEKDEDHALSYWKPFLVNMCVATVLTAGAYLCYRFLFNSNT
As to the kind of experiment: Inhibition of recombinant human PTP1B expressed in Escherichia coli […] preincubated for 15 mins followed by substrate addition and measured after 60 mins. The method in brief:
(§2)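 Recombinant human phosphatases were expressed in E. coli and purified. Enzyme and compound were preincubated for 15 min at room temperature in pH 6.5 buffer (50 mM HEPES, 100 mM NaCl, 1 mM EDTA, 1 mM DTT). Buffer containing 50 mM pNPP was then added and the mix incubated for 60 min at 37 °C. Product p-nitrophenol was read at 405 nm. Assays were run in triplicate and IC50 derived.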

In test [4] the target is L-lactate dehydrogenase A chain (Homo sapiens) (UniProt P00338). Nature of the test: Inhibition of recombinant human LDHA expressed in Escherichia coli […] preincubated for 15 mins followed by substrate addition and measured after 60 mins.
Test [5] concerns the target T3, Tyrosine-protein phosphatase non-receptor type 2 (Homo sapiens, UniProt P17706).
T3 sequence (P17706 whole entry): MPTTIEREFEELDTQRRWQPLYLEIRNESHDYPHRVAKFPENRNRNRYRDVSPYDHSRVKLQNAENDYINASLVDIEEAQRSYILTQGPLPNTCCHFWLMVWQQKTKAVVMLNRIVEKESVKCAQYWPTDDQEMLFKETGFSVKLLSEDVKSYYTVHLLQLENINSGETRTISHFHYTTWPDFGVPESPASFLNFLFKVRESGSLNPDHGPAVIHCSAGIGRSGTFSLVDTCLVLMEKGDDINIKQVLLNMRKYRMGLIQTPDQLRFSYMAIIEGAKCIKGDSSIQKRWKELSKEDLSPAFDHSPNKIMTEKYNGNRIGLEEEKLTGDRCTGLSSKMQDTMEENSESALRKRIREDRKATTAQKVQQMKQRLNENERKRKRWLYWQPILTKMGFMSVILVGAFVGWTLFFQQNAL
Nature of the test: Inhibition of recombinant human TCPTP expressed in Escherichia coli […] preincubated for 15 mins followed by substrate addition and measured after 60 mins. The method in brief:
as §2

Another test has as its system Pyricularia oryzae. Nature of the test: Antifungal activity against Pyricularia oryzae HNM 1003 assessed as growth inhibition at 0.6 mM measured after 48 hrs by microbroth dilution method. The format is functional. To be noted: HNM 1003, 48 h, read-out: GI. For orientation: Broth dilution looks for growth in wells or tubes with falling amounts of substance.
For test [6], the system named is Colletotrichum gloeosporioides. As to the kind of experiment: Antifungal activity against Colletotrichum gloeosporioides HNM 1003 assessed as growth inhibition at 0.6 mM measured after 48 hrs by microbroth dilution method. The format is functional. The conditions noted are these: HNM 1003, 48 h, read-out: GI. The method in brief:
as §1

The target in test [7] is T4, Tyrosine-protein phosphatase non-receptor type 11 (Homo sapiens, UniProt Q06124).
T4 sequence (Q06124 whole entry): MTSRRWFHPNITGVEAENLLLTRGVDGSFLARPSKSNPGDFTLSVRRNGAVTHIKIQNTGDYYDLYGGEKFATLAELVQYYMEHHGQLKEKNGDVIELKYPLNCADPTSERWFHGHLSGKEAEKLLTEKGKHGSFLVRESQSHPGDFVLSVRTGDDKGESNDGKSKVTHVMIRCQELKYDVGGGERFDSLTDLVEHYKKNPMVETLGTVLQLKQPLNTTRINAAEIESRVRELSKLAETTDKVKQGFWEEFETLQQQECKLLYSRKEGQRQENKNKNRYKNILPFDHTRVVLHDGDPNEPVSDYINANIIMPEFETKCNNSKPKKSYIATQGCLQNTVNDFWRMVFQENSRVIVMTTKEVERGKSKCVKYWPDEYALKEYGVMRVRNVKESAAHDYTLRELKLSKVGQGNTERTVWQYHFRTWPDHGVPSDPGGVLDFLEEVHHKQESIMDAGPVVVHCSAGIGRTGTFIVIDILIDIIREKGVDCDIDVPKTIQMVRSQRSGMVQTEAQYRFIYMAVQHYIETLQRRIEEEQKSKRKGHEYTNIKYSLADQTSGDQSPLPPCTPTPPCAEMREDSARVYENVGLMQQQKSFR
Nature of the test: Inhibition of recombinant human SHP2 expressed in Escherichia coli […] preincubated for 15 mins followed by substrate addition and measured after 60 mins. The method in brief:
as §2

The next test relates to Fusarium oxysporum. Nature of the test: Antifungal activity against Fusarium oxysporum HNM 1003 assessed as growth inhibition at 0.6 mM measured after 48 hrs by microbroth dilution method. The format is functional. The conditions noted are these: HNM 1003, 48 h, read-out: GI. The method in brief:
as §1

The target of test [8] is Tyrosine-protein phosphatase non-receptor type 6 (Homo sapiens, UniProt P29350). As to the kind of experiment: Inhibition of recombinant human SHP1 expressed in Escherichia coli […] preincubated for 15 mins followed by substrate addition and measured after 60 mins. The method in brief:
as §2

Test [9] has as its target T5, Tyrosine-protein phosphatase non-receptor type 9 (Homo sapiens, UniProt P43378).
T5 sequence (P43378 whole entry): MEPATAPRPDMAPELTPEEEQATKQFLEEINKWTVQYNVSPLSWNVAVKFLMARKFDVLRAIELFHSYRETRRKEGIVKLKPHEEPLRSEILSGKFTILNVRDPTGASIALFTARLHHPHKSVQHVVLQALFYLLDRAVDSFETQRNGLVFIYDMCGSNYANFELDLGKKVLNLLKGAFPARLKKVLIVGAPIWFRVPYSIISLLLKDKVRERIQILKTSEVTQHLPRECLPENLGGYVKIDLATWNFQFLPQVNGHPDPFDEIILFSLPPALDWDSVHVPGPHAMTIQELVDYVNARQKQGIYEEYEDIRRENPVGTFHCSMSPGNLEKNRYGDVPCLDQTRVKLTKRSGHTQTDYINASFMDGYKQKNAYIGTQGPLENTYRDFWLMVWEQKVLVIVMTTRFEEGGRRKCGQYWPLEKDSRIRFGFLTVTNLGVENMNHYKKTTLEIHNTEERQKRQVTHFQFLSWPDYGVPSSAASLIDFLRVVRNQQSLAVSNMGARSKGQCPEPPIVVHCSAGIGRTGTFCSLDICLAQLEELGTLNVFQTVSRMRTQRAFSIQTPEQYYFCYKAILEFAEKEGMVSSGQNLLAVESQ
As to the kind of experiment: Inhibition of recombinant human MEG2 expressed in Escherichia coli […] preincubated for 15 mins followed by substrate addition and measured after 60 mins. The method in brief: as §2

Each structure is given as a SMILES string. pEC50, pIC50: −log10 of the molar value. The source made the active and inactive calls. The rule behind the calls is not given here.

Usually pEC50 stands for the negative decadic logarithm of the EC50, by convention in mol/L. The pIC50 is the IC50 on a negative log10 scale, so that one unit is a factor of ten.

Sequence of Tyrosine-protein phosphatase non-receptor type 6 (P29350 whole entry): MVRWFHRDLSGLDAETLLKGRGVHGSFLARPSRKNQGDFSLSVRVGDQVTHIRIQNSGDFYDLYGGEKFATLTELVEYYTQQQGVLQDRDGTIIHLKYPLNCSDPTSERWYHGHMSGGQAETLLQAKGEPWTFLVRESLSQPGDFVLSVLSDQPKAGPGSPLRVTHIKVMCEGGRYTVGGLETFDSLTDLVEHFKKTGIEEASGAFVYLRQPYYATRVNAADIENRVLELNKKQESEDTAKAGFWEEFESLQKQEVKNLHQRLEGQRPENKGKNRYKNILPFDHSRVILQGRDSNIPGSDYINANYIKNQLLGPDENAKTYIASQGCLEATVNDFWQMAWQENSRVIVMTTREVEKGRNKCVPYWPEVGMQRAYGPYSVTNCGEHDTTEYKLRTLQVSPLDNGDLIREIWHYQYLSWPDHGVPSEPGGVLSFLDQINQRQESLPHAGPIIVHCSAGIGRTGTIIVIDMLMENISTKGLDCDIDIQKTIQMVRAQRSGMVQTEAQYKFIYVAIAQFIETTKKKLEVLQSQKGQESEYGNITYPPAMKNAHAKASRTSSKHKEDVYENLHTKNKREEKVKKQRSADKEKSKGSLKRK
Sequence of Indoleamine 2,3-dioxygenase 1 (P14902 whole entry): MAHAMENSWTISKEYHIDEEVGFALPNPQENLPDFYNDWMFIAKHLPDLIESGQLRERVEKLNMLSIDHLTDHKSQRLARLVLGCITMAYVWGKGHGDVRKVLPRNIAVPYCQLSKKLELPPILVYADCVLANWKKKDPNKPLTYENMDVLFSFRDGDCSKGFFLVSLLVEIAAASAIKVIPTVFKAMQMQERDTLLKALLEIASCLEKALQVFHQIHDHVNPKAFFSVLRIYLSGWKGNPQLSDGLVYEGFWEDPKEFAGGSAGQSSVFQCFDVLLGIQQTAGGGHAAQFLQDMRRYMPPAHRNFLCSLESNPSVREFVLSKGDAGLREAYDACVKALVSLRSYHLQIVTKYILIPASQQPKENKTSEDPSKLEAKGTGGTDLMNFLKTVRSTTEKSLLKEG

In the case of `C[C@@H]1C(=O)N[C@](O)(Cc2ccccc2)c2nc3c(c(=O)n21)C=CC=CO3`, the pEC50 in test [1] was 4.33. The inhibition of growth at 600 µM (in the test with Curvularia australiensis; in the test on Pyricularia oryzae; in [6]; in the test on Fusarium oxysporum) was less than 50% each time. Further, the pIC50 in test [2], in test [3], in [5], in [7], in [8] and in test [9] was 4.06 to 4.85 throughout. Moreover, the inhibition entry in test [4] was “inactive”.

Consider `C[C@@H]1C(=O)N/C(=C\c2ccccc2)c2nc3c(O)cccc3c(=O)n21`, for which the pEC50 in test [1] was 5.77. The inhibition of growth at 600 µM (with Curvularia australiensis; in the test on Pyricularia oryzae; in test [6]; in the test on Fusarium oxysporum) was less than 50% throughout. Also, the pIC50 in test [2], in [3], in test [5], in [7], in test [8] and in test [9] was 4.06 to 4.85 each time. For the same molecule, in test [4], the inhibition result is “inactive”.

Take `CC[C@@H](C)C1=C2N=C3OC=CC=C[C@]3(OC)C(=O)N2[C@@H](Cc2ccccc2)C(=O)N1`: the pEC50 in test [1] was 4.39. Further, the inhibition of growth at 600 µM (with Curvularia australiensis; with Pyricularia oryzae; in test [6]; in the test with Fusarium oxysporum) was less than 50% each time. In addition, the negative-log IC50 (pIC50) in test [2], in [3], in test [5], in [7], in test [8] and in [9] was 4.06 to 4.85 in each case. Besides, the inhibition result in [4] is “inactive”.

The record behind these values is ChEMBL document CHEMBL4392864, “Diketopiperazine-Type Alkaloids from a Deep-Sea-Derived Aspergillus puniceus Fungus and Their Effects on Liver X Receptor α” (J Nat Prod, 2019).
